Assay results: ChEMBL document CHEMBL1129970, “Biologically active conformer of the effector region of human C5a and modulatory effects of N-terminal receptor binding determinants on activity” (J Med Chem, 1997)
Blank lines part the entries; values can stand above or below the compound they belong to. Peptide text beside a SMILES is read from it.

Key:
Homo sapiens [1] = species on record: Homo sapiens; assay: Log potency ratio [pD2(C5a)-pD2(peptide)] was determined in human polymorphonuclear cells (PMN) (n=4); type: functional
Method in brief: (§1)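 Human PMNs pretreated with cytochalasin B (5 μg/mL, 10 min, 37 °C), then 10⁶ cells stimulated for 60 min at 37 °C. β-Glucuronidase in the supernatant is assayed with 0.01 M p-nitrophenyl β-D-glucuronide (0.1 M acetate, pH 4, 18 h) in triplicate. Reaction stopped with glycine pH 10 and read at 415 nm. pD2 is taken from dose–response curves against the C5a EC50. Efficacy is given relative to C5a maximum (100%).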

Homo sapiens [2] = species on record: Homo sapiens; assay: Relative potency of peptide to stimulate beta-glucuronidase release from human polymorphonuclear cells (PMN) (n=4); type: functional; method in brief: as §1
Homo sapiens [3] = species on record: Homo sapiens; assay: Log potency ratio [pD2(C5a)-pD2(peptide)] was determined in human fetal artery; type: functional
Method in brief: (§2)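 Human fetal artery smooth muscle contraction; full dose–response curves for recombinant human C5a or each peptide in the same tissue preparation. EC50 is the concentration giving 50% of the maximal response, read relative to the C5a maximum. pD2 = −log EC50 (M), averaged per peptide ± SE. Log potency ratio pD2(C5a) − pD2(peptide) is computed within each experiment. Relative potency = antilog(−Δ) × 100.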

[4] = Selectivity of peptide was determined from antilog[pD2(fetal artery)-pD2 (PMN enzyme release)] (n=8); type: functional
Method in brief: (§3)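 Selectivity = antilog[pD2(fetal artery) − pD2(PMN β-glucuronidase release)]. pD2 values come from full dose–response curves in each assay, each generated alongside C5a.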

Homo sapiens [5] = species on record: Homo sapiens; assay: Relative potency of peptide for human fetal artery was determined; type: functional; method in brief: as §2
Homo sapiens [6] = species on record: Homo sapiens; assay: Maximum efficacy relative to C5a (100%) for human polymorphonuclear cells (PMN) was determined (n=4); type: functional; method in brief: as §1
Homo sapiens [7] = species on record: Homo sapiens; assay: Spasmogenic activity was measured by the ability to induce smooth muscle contraction in human fetal artery; type: functional, Muscle tissue; method in brief: as §2
Homo sapiens [8] = species on record: Homo sapiens; assay: Tested for the ability to stimulate beta-glucuronidase release from human polymorphonuclear cells (PMN) (n=4); type: functional; method in brief: as §1
Homo sapiens [9] = species on record: Homo sapiens; assay: Effective concentration to induce smooth muscle contraction in human fetal artery; type: functional; details: Muscle tissue; method in brief: as §2
Homo sapiens [10] = species on record: Homo sapiens; assay: Effective concentration to stimulate beta-glucuronidase release from human polymorphonuclear cells (PMN) (n=3); type: functional; method in brief: as §1
Homo sapiens [11] = species on record: Homo sapiens; assay: Tested for inhibition of binding of [125I]-C5a to intact human polymorphonuclear cells (PMN) (n=3); type: functional
Method in brief: (§4)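 Competition binding on freshly isolated intact human PMNs (0.25 × 10⁶) with 20 pM [¹²⁵I]C5a plus unlabeled C5a or peptide. Buffer is 50 mM HEPES, 1 mM CaCl₂, 5 mM MgCl₂, 0.5% BSA. Incubation 60 min at 4 °C, then filtration, ice-cold washes and gamma counting, triplicates. Nonspecific binding defined with 1 mM peptide or 100 nM C5a. Relative affinity = antilog[−(log IC50 C5a − log IC50 peptide)] × 100. The potency/binding ratio is EC50 divided by the binding IC50.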

Homo sapiens [12] = species on record: Homo sapiens; assay: Relative affinity for PMN receptor (n=3); type: functional; method in brief: as §4
[13] = Selectivity of peptide was determined from antilog[pD2(fetal artery)-pD2 (PMN enzyme release)] (n=35); type: functional; method in brief: as §3
Homo sapiens [14] = species on record: Homo sapiens; assay: Relative potency of peptide to stimulate beta-glucuronidase release from human polymorphonuclear cells (PMN) (n=5); type: functional; method in brief: as §1
Homo sapiens [15] = species on record: Homo sapiens; assay: Tested for the ability to stimulate beta-glucuronidase release from human polymorphonuclear cells (PMN) (n=5); type: functional; method in brief: as §1
Homo sapiens [16] = species on record: Homo sapiens; assay: Log potency ratio [pD2(C5a)-pD2(peptide)] was determined in human polymorphonuclear cells (PMN) (n=5); type: functional; method in brief: as §1
Homo sapiens [17] = species on record: Homo sapiens; assay: Maximum efficacy relative to C5a (100%) for human polymorphonuclear cells (PMN) was determined (n=5); type: functional; method in brief: as §1
Homo sapiens [18] = species on record: Homo sapiens; assay: Effective concentration to stimulate beta-glucuronidase release from human polymorphonuclear cells (PMN) (n=5); type: functional; method in brief: as §1
[19] = (§5) Ratio of concentration agonist potency (EC50) to concentration inhibiting [125I]C5a binding (n=3); method in brief: as §4
[20] = Selectivity of peptide was determined from antilog[pD2(fetal artery)-pD2 (PMN enzyme release)] (n=12); type: functional; method in brief: as §3
Homo sapiens [21] = species on record: Homo sapiens; assay: Maximum efficacy relative to C5a (100%) for human polymorphonuclear cells (PMN) was determined (n=3); type: functional; method in brief: as §1
Homo sapiens [22] = species on record: Homo sapiens; assay: Tested for the ability to stimulate beta-glucuronidase release from human polymorphonuclear cells (PMN) (n=3); type: functional; method in brief: as §1
Homo sapiens [23] = species on record: Homo sapiens; assay: Relative potency of peptide to stimulate beta-glucuronidase release from human polymorphonuclear cells (PMN) (n=3); type: functional; method in brief: as §1
Homo sapiens [24] = species on record: Homo sapiens; assay: Log potency ratio [pD2(C5a)-pD2(peptide)] was determined in human polymorphonuclear cells (PMN) (n=3); type: functional; method in brief: as §1
Homo sapiens [25] = species on record: Homo sapiens; assay: Log potency ratio [pD2(C5a)-pD2(peptide)] was determined in human polymorphonuclear cells (PMN) (n=6); type: functional; method in brief: as §1
Homo sapiens [26] = species on record: Homo sapiens; assay: Tested for the ability to stimulate beta-glucuronidase release from human polymorphonuclear cells (PMN) (n=6); type: functional; method in brief: as §1
Homo sapiens [27] = species on record: Homo sapiens; assay: as §5; type: functional; method in brief: as §4
Homo sapiens [28] = species on record: Homo sapiens; assay: Maximum efficacy relative to C5a (100%) for human polymorphonuclear cells (PMN) was determined (n=6); type: functional; method in brief: as §1
Homo sapiens [29] = species on record: Homo sapiens; assay: Effective concentration to stimulate beta-glucuronidase release from human polymorphonuclear cells (PMN) (n=6); type: functional; method in brief: as §1
Homo sapiens [30] = species on record: Homo sapiens; assay: Log potency ratio [log IC50(C5a)-log IC50(peptide)] was determined in human polymorphonuclear cells (PMN) (n=3); type: functional; method in brief: as §4
Homo sapiens [31] = species on record: Homo sapiens; assay: Selectivity of peptide was determined from antilog [pD2(fetal artery)-pD2 (PMN enzyme release)] (n=28); type: functional; method in brief: as §3
Homo sapiens [32] = species on record: Homo sapiens; assay: Tested for inhibition of binding of [125I]C5a to intact human polymorphonuclear cells (PMN) (n=3); type: functional; method in brief: as §4
Homo sapiens [33] = species on record: Homo sapiens; assay: Relative potency of peptide to stimulate beta-glucuronidase release from human polymorphonuclear cells (PMN) (n=6); type: functional; method in brief: as §1

Compound: CSCC[C@H](NC(=O)[C@@H]1CCCN1C(=O)[C@H](CCCCN)NC(=O)[C@H](Cc1ccccc1)NC(=O)[C@H](CO)NC(=O)[C@H](Cc1ccc(O)cc1)NC(C)=O)C(=O)N1CCC[C@H]1C(=O)N[C@@H](CC(C)C)C(=O)N[C@H](C)C(=O)N[C@@H](CCCN=C(N)N)C(=O)O
- Mean log concentration ratio (Homo sapiens [1]): 2.44
- Potency (Homo sapiens [2]): 0.4%
- Mean log concentration ratio (Homo sapiens [3]): 0.74
- Selectivity [4]: 89
- Potency (Homo sapiens [5]): 9.6%
- C5a max (Homo sapiens [6]): 148%
- pD2 (Homo sapiens [7]): 6.98
- pD2 (Homo sapiens [8]): 5.03

Compound: CSCC[C@H](NC(=O)[C@@H]1CCCN1C(=O)[C@H](CCCCN)NC(=O)[C@H](Cc1ccccc1)NC(=O)[C@H](CO)NC(=O)[C@H](Cc1ccc(O)cc1)NC(=O)CCCCCNC(=O)[C@@H](N)CCCCN)C(=O)N1CCC[C@H]1C(=O)N[C@@H](CC(C)C)C(=O)N[C@H](C)C(=O)N[C@@H](CCCN=C(N)N)C(=O)O [listing 2 of 2 here]
- Selectivity [20]: 59
- Mean log concentration ratio (Homo sapiens [3]): 0.84
- C5a max (Homo sapiens [21]): 145%
- pD2 (Homo sapiens [22]): 5.37
- Potency (Homo sapiens [5]): 14%
- pD2 (Homo sapiens [7]): 7.14
- Potency (Homo sapiens [23]): 1.2%
- Mean log concentration ratio (Homo sapiens [24]): 1.93

Second part, led by results:

- EC50 (Homo sapiens [9]): 0.09 µM
- EC50 (Homo sapiens [10]): 4.3 µM
Compound: CSCC[C@H](NC(=O)[C@@H]1CCCN1C(=O)[C@H](CCCCN)NC(=O)[C@H](Cc1ccccc1)NC(=O)[C@H](CO)NC(=O)[C@H](Cc1ccc(O)cc1)NC(=O)CCCCCNC(=O)[C@@H](N)CCCCN)C(=O)N1CCC[C@H]1C(=O)N[C@@H](CC(C)C)C(=O)N[C@H](C)C(=O)N[C@@H](CCCN=C(N)N)C(=O)O [listing 1 of 2 here]

- IC50 (Homo sapiens [11]): 1.3 µM
- EC50 (Homo sapiens [9]): 9.6 µM
- EC50 (Homo sapiens [18]): 92 µM
- Ratio [19]: 72
Compound: CSCC[C@H](NC(=O)[C@H](CC(=O)O)NC(=O)[C@H](CCCCN)NC(=O)[C@H](Cc1ccccc1)NC(=O)[C@H](CO)NC(=O)[C@@H](N)Cc1ccc(O)cc1)C(=O)N[C@@H](CCC(N)=O)C(=O)N[C@@H](CC(C)C)C(=O)NCC(=O)N[C@@H](CCCN=C(N)N)C(=O)O (H-YSFKDMQLGR-OH)
- C5a affinity (Homo sapiens [12]): 0.022%
- Mean log concentration ratio (Homo sapiens [3]): 3
- Selectivity [13]: 8.3
- Potency (Homo sapiens [5]): 0.1%
- Potency (Homo sapiens [14]): 0.04%
- pD2 (Homo sapiens [15]): 4.04
- pD2 (Homo sapiens [7]): 4.96
- Mean log concentration ratio (Homo sapiens [16]): 3.42
- C5a max (Homo sapiens [17]): 87%

- EC50 (Homo sapiens [29]): 72 µM
- EC50 (Homo sapiens [9]): 0.5 µM
- IC50 (Homo sapiens [32]): 3.7 µM
Compound: CSCC[C@H](NC(=O)[C@H](CC(=O)O)NC(=O)[C@H](CCCCN)NC(=O)[C@H](Cc1ccccc1)NC(=O)[C@H](CO)NC(=O)[C@@H](N)Cc1ccc(O)cc1)C(=O)N1CCC[C@H]1C(=O)N[C@@H](CC(C)C)C(=O)N[C@H](C)C(=O)N[C@@H](CCCN=C(N)N)C(=O)O
- Mean log concentration ratio (Homo sapiens [25]): 3.35
- pD2 (Homo sapiens [26]): 4.14
- Ratio (Homo sapiens [27]): 19
- C5a affinity (Homo sapiens [12]): 0.007%
- Mean log concentration ratio (Homo sapiens [3]): 1.66
- Potency (Homo sapiens [5]): 2.2%
- C5a max (Homo sapiens [28]): 174%
- pD2 (Homo sapiens [7]): 6.32
- Mean log concentration ratio (Homo sapiens [30]): 4.13
- Selectivity (Homo sapiens [31]): 151
- Potency (Homo sapiens [33]): 0.04%
